This is an account of results in PMC10173165 (Journal of Advanced Research, 2022).

Ends that are not written are not given here.

The half-life is the time needed for the level to fall by half in the phase considered. As a reminder, the bioavailability is the share of a dose that reaches the circulation, judged against a reference dose that is usually intravenous.

In series [1] the target is T1, (His)6-MED23_391–582 / FITC-ELF3_129–145 (Homo sapiens, UniProt Q9ULK4).
T1 sequence (Q9ULK4 391-582): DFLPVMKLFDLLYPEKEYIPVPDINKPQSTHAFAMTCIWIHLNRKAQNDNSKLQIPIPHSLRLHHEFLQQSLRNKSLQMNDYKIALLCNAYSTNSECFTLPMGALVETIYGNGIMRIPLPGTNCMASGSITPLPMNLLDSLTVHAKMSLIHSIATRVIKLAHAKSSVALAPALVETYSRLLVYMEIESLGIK
Put plainly: Fluorescence polarization assay. The class given is binding. The following applies: negative control. A general note: Fluorescence polarisation rises when a labelled molecule tumbles more slowly, as on binding a larger partner.

For a further series, the system named is NCI-N87 xenograft. Put plainly: NCI-N87 tumor xenograft with IHC. Type of series: in vivo, athymic nude mice. The gist of the method: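 Female athymic nude mice (5 weeks old) received 5 × 10^6 NCI-N87 cells s.c. in PBS into the right flank and were randomised at 90–100 mm3 (n = 5/group). Dosing was 4 mg/kg i.v. in DMAC/Tween80/saline (5:10:85), six times at 3-day intervals. Caliper volume (L × W2)/2 was followed to day 28. Paraffin tumour sections were stained for HER2 and Ki-67 (DAB), with IHC score = intensity × fraction (0–300) over 10 fields per sample.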

Series [2] in a line: Genotoxicity safety assessment.
Series [3] in a line: Intravenous and oral pharmacokinetic profile. Type of series: in vivo, ICR mice. The note with it: male, ICR, mouse, plasma.
For a further series, the target named is T2, Nluc-ELF3^WT (human, UniProt P78545-1 1-371).
T2 sequence: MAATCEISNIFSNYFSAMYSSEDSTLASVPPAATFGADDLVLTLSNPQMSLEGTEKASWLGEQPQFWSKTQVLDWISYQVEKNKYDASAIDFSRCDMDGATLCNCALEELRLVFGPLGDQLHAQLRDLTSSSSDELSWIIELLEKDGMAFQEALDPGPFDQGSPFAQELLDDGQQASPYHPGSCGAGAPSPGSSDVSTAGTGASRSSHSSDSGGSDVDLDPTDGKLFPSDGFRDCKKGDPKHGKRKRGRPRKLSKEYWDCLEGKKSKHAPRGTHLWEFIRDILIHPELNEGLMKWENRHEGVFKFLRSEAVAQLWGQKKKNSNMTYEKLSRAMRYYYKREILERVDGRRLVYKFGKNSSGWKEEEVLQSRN
Put plainly: split reporter.

A further series addresses T3, (His)6-MED23_(391–582) (human, UniProt Q9ULK4 391-582).
T3 sequence: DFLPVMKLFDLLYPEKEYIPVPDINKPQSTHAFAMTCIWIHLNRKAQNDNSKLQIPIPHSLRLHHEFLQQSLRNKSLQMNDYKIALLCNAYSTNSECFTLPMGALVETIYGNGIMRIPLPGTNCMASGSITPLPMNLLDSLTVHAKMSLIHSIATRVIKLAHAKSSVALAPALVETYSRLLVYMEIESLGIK
Put plainly: fluorescence polarisation.

[4] abbreviates: 4 mg/kg IV, compared to untreated control.

Turning to `COc1ccc(C2CC(c3ccccc3O)=NN2C(C)=O)c2ccccc12` (stereo not drawn) [Compound 18], the “Change of FP signal” value in series [1] is “made no such changes”.
Regarding `CC(=O)N1N=C(c2cccc(O)c2)CC1c1ccc(Cl)cc1` (stereo not drawn) [Compound 15], in the series with NCI-N87 xenograft (4 mg/kg IV every 3 days), the Tumor growth result is on record as “significant tumor growth retardation”. In the series on NCI-N87 xenograft (setting [4]), the “Decrease in proliferation marker Ki67 (IHC)” value is listed as 4.5 fold and the “Reduction of HER2 level in the tumor (IHC)” value was found to be 1.8 fold. Further, the Genotoxicity entry in series [2] is given as “no association of genotoxicity”. Moreover, the half-life in series [3] (iv) is 9.74 ± 2.76 h. In addition, in series [3] (po), the bioavailability is 25.1% and the half-life is 10.9 ± 11 h.

B1: Cluc-MED23_(391-582)^WT (domain or fragment)
chain: DFLPVMKLFDLLYPEKEYIPVPDINKPQSTHAFAMTCIWIHLNRKAQNDNSKLQIPIPHSLRLHHEFLQQSLRNKSLQMNDYKIALLCNAYSTNSECFTLPMGALVETIYGNGIMRIPLPGTNCMASGSITPLPMNLLDSLTVHAKMSLIHSIATRVIKLAHAKSSVALAPALVETYSRLLVYMEIESLGIK
In the case of B1, the “fold change of luciferase activity relative to control” value in the series with Nluc-ELF3^WT came out at 5.2 fold.

B2: Cluc-MED23_(391-582)^K397A (domain or fragment)
chain: DFLPVMALFDLLYPEKEYIPVPDINKPQSTHAFAMTCIWIHLNRKAQNDNSKLQIPIPHSLRLHHEFLQQSLRNKSLQMNDYKIALLCNAYSTNSECFTLPMGALVETIYGNGIMRIPLPGTNCMASGSITPLPMNLLDSLTVHAKMSLIHSIATRVIKLAHAKSSVALAPALVETYSRLLVYMEIESLGIK
Consider B2, for which the “fold change of luciferase activity relative to control” value with Nluc-ELF3^WT is 4.8 fold.

B3: Cluc-MED23_(391-462) (domain or fragment)
chain: DFLPVMKLFDLLYPEKEYIPVPDINKPQSTHAFAMTCIWIHLNRKAQNDNSKLQIPIPHSLRLHHEFLQQSL
Regarding B3, the “fold change of luciferase activity vs control” value in the series with Nluc-ELF3^WT worked out at 6 fold.
As for TSSSSDELSWIIELLEK (also: FITC label, position not given here) [FITC-labeled ELF3_(129–145) peptide], the binding result in the series with (His)6-MED23_(391–582) is recorded as “binds”.
